ChEMBL document CHEMBL1275592, “AmpN-AmpG operon is essential for expression of L1 and L2 beta-lactamases in Stenotrophomonas maltophilia” (2010)
≈ marks a conversion by molar mass, not a printed value.

How the values were obtained:
Assay type in all cases: functional
[1] = test system: Stenotrophomonas maltophilia; test: Antimicrobial activity against Stenotrophomonas maltophilia KJG harboring ampG with xylE-Gmomega cassette insertion by agar dilution method
Method in brief: (§1)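 MICs were determined in triplicate by standard 2-fold serial agar dilution, following CLSI guidelines.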

[2] = test system: Stenotrophomonas maltophilia; test: Antimicrobial activity against Stenotrophomonas maltophilia KJN2 harboring pRK-NG plasmid and ampN with xylE-Gmomega cassette insertion by agar dilution method; method in brief: as §1
[3] = test system: Stenotrophomonas maltophilia; test: Antimicrobial activity against Stenotrophomonas maltophilia KJN2 harboring pRK415 plasmid and ampN with xylE-Gmomega cassette insertion by agar dilution method; method in brief: as §1
[4] = test system: Stenotrophomonas maltophilia; test: Antimicrobial activity against Stenotrophomonas maltophilia KJN2 harboring pRK-EcG plasmid and ampN with xylE-Gmomega cassette insertion by agar dilution method; method in brief: as §1
[5] = test system: Stenotrophomonas maltophilia; test: Antimicrobial activity against Stenotrophomonas maltophilia KJ harboring pRK415 plasmid by agar dilution method; method in brief: as §1
[6] = test system: Stenotrophomonas maltophilia; test: Antimicrobial activity against Stenotrophomonas maltophilia KJ harboring pRK-NG plasmid by agar dilution method; method in brief: as §1
[7] = test system: Stenotrophomonas maltophilia; test: Antimicrobial activity against ampN deficient Stenotrophomonas maltophilia KJ by agar dilution method; method in brief: as §1
[8] = test system: Stenotrophomonas maltophilia; test: Antimicrobial activity against Stenotrophomonas maltophilia KJN2 harboring ampN with xylE-Gmomega cassette insertion by agar dilution method; method in brief: as §1
[9] = test system: Stenotrophomonas maltophilia; test: Antimicrobial activity against Stenotrophomonas maltophilia KJ by agar dilution method; method in brief: as §1
[10] = test system: Stenotrophomonas maltophilia; test: Antimicrobial activity against Stenotrophomonas maltophilia KJN2 harboring pRK-G plasmid and ampN with xylE-Gmomega cassette insertion by agar dilution method; method in brief: as §1
[11] = test system: Stenotrophomonas maltophilia; test: Antimicrobial activity against ampN deficient Stenotrophomonas maltophilia KJ harboring ampG with xylE-Gmomega cassette insertion by agar dilution method; method in brief: as §1
[12] = test system: Stenotrophomonas maltophilia; test: Antimicrobial activity against Stenotrophomonas maltophilia KJN1 harboring ampN with xylE-Gmomega cassette insertion by agar dilution method; method in brief: as §1
[13] = test system: Stenotrophomonas maltophilia; test: Antimicrobial activity against Stenotrophomonas maltophilia KJN2 harboring pRK-NG plasmid and ampN with xylE-Gmomega cassette insertion by Etest
Method in brief: (§2)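 Imipenem and meropenem MICs were read from Etest strips, following the manufacturer's instructions.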

[14] = test system: Stenotrophomonas maltophilia; test: Antimicrobial activity against Stenotrophomonas maltophilia KJ by Etest; method in brief: as §2
[15] = test system: Stenotrophomonas maltophilia; test: Antimicrobial activity against Stenotrophomonas maltophilia KJN1 harboring ampN with xylE-Gmomega cassette insertion by Etest; method in brief: as §2
[16] = test system: Stenotrophomonas maltophilia; test: Antimicrobial activity against ampN deficient Stenotrophomonas maltophilia KJ by Etest; method in brief: as §2
[17] = test system: Stenotrophomonas maltophilia; test: Antimicrobial activity against ampN deficient Stenotrophomonas maltophilia KJ harboring ampG with xylE-Gmomega cassette insertion by Etest; method in brief: as §2
[18] = test system: Stenotrophomonas maltophilia; test: Antimicrobial activity against Stenotrophomonas maltophilia KJG harboring ampG with xylE-Gmomega cassette insertion by Etest; method in brief: as §2
[19] = test system: Stenotrophomonas maltophilia; test: Antimicrobial activity against Stenotrophomonas maltophilia KJN2 harboring pRK415 plasmid and ampN with xylE-Gmomega cassette insertion by Etest; method in brief: as §2
[20] = test system: Stenotrophomonas maltophilia; test: Antimicrobial activity against Stenotrophomonas maltophilia KJN2 harboring pRK-EcG plasmid and ampN with xylE-Gmomega cassette insertion by Etest; method in brief: as §2
[21] = test system: Stenotrophomonas maltophilia; test: Antimicrobial activity against Stenotrophomonas maltophilia KJN2 harboring pRK-G plasmid and ampN with xylE-Gmomega cassette insertion by Etest; method in brief: as §2
[22] = test system: Stenotrophomonas maltophilia; test: Antimicrobial activity against Stenotrophomonas maltophilia KJN2 harboring ampN with xylE-Gmomega cassette insertion by Etest; method in brief: as §2

With `CO[C@@]1(NC(=O)Cc2cccs2)C(=O)N2C(C(=O)O)=C(COC(N)=O)CS[C@@H]21` [CEFOXITIN] the MIC [1] was 32 µg/mL (≈ 74.9 µM), the MIC [2] was 1020 µg/mL (≈ 2400 µM) and the MIC [3] was 32 µg/mL (≈ 74.9 µM). For the same molecule, the MIC [4] was 1020 µg/mL (≈ 2400 µM), the MIC [5] was 1020 µg/mL (≈ 2400 µM) and the MIC [6] was 1020 µg/mL (≈ 2400 µM). It also gave an MIC [7] of 32 µg/mL (≈ 74.9 µM), an MIC [8] of 32 µg/mL (≈ 74.9 µM) and an MIC [9] of 1020 µg/mL (≈ 2400 µM). For the same molecule, the MIC [10] was 64 µg/mL (≈ 150 µM), the MIC [11] was 32 µg/mL (≈ 74.9 µM) and the MIC [12] was 32 µg/mL (≈ 74.9 µM).
`C[C@@H](O)[C@H]1C(=O)N2C(C(=O)O)=C(SCCNC=N)C[C@H]12` [IMIPENEM ANHYDROUS] gave an MIC [13] of over 32 µg/mL, an MIC [14] of over 32 µg/mL and an MIC [15] of 4 µg/mL (≈ 13.4 µM). For the same molecule, the MIC [16] was 4 µg/mL (≈ 13.4 µM), the MIC [17] was 2 µg/mL (≈ 6.68 µM) and the MIC [18] was 2 µg/mL (≈ 6.68 µM). It also gave an MIC [19] of 1.5 µg/mL (≈ 5.01 µM), an MIC [20] of over 32 µg/mL and an MIC [21] of 3 µg/mL (≈ 10 µM). The MIC [22] was 2 µg/mL (≈ 6.68 µM).
In the case of `C[C@H]1[C@H](NC(=O)/C(=N\OC(C)(C)C(=O)O)c2csc(N)n2)C(=O)N1S(=O)(=O)O` [AZTREONAM], the MIC [1] is reported as 16 µg/mL (≈ 36.7 µM), the MIC [2] is reported as over 1020 µg/mL and the MIC [3] is reported as 16 µg/mL (≈ 36.7 µM). For the same molecule, the MIC [4] was over 1020 µg/mL, the MIC [5] was over 1020 µg/mL and the MIC [6] was over 1020 µg/mL. For the same molecule, the MIC [7] was 32 µg/mL (≈ 73.5 µM), the MIC [8] was 16 µg/mL (≈ 36.7 µM) and the MIC [9] was over 1020 µg/mL. For the same molecule, the MIC [10] was 32 µg/mL (≈ 73.5 µM), the MIC [11] was 16 µg/mL (≈ 36.7 µM) and the MIC [12] was 32 µg/mL (≈ 73.5 µM).
